# Test results published in ChEMBL document CHEMBL1138344, “Nuclear magnetic resonance fragment-based identification of novel FKBP12 inhibitors” (J Med Chem, 2007).
# Molecular target: Peptidyl-prolyl cis-trans isomerase FKBP1A (Homo sapiens, UniProt P62942)
# Sequence (P62942 whole entry): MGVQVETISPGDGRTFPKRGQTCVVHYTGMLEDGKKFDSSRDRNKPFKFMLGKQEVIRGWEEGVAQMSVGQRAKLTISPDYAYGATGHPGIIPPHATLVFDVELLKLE
row,Compound,Kd [µM]
1,COc1cc(CNCc2cccs2)ccc1OCC(=O)N1CCOCC1,> 5000
2,Clc1cccc(Cl)c1Cn1c(-c2cscn2)nc2ccccc21,> 4000
3,Cc1ccc(S(=O)(=O)CC(=O)N2CCOCC2)cc1,> 5000
4,O=C(CSc1cccc2cccnc12)N1CCOCC1,> 1400
5,O=S(=O)(Nc1ccc2c(c1)oc1ccccc12)N1CCCCC1,> 3700
6,CC(C)c1ccc(SCC(=O)O)cc1,> 4000
7,COc1cc2c(cc1NS(=O)(=O)N1CCCCC1)oc1ccccc12,> 3700
8,CCOc1ccc(NS(=O)(=O)N2CCCCC2)cc1,> 1230
9,Cc1ccc2cccc(SCC(=O)N3CCOCC3)c2n1,> 1400
10,N#Cc1ccccc1Cn1c(-c2cscn2)nc2ccccc21,> 4000
11,O=C(Nc1ccc(OCC(=O)N2CCOCC2)cc1)c1ccccc1Cl,> 2500
12,O=C(Nc1ccc(OCC(=O)N2CCOCC2)cc1)c1ccccc1F,> 1500
13,O=C(CSc1ccc2ccccc2c1)N1CCOCC1,> 1400
14,Cc1ccc(OCC(=O)N2CCOCC2)c(C)c1,> 1000
15,CC1CN(C(=O)COc2ccccc2Cl)CC(C)O1 (configuration not stated),> 5000
16,O=C(Cn1c(-c2cscn2)nc2ccccc21)Nc1ccc(Cl)cc1,> 4000
17,O=C(COc1ccc(Cl)cc1Cl)N1CCOCC1,> 1030
18,Cc1ccc(NS(=O)(=O)c2ccc(OCC(=O)N3CCOCC3)cc2)cc1,> 1000
19,O=C(Nc1ccc(OCC(=O)N2CCOCC2)cc1)c1cccnc1,> 5000
20,Cc1ccc(OCC(=O)N2CC(C)OC(C)C2)cc1C (configuration not stated),> 5000
21,FC(F)(F)c1cccc(Cn2c(-c3cscn3)nc3ccccc32)c1,> 3000
22,Cc1ccc(Cl)cc1NS(=O)(=O)N1CCCCC1,> 3700

row,Compound,Kd [µM]
1,Fc1ccc(Cn2c(-c3cscn3)nc3ccccc32)c(Cl)c1,> 4000
2,CC(C)NS(=O)(=O)c1ccc(OCC(=O)N2CCOCC2)cc1,> 1000
3,Cc1cc(C)cc(NS(=O)(=O)N2CCCCC2)c1,> 1860
4,O=C(O)c1ccccc1SCC(=O)N1CCOCC1,> 3700
5,c1ccc2c(c1)nc(-c1cscn1)n2CCCc1nnn[nH]1,> 1500
6,c1ccc2c(c1)nc(-c1cscn1)n2Cc1ccc(-c2nnn[nH]2)cc1,> 3000
7,O=C(Cn1c(-c2cscn2)nc2ccccc21)Nc1ccccc1F,> 4000
8,CCc1ccccc1OCC(=O)N1CCOCC1,> 1500
9,Cc1cc(OCC(=O)N2CCOCC2)ccc1NC(=O)OCc1ccccc1,> 1500
10,Cc1cc(C)c(C)c(OCC(=O)N2CCOCC2)c1,> 1000
11,O=C(COc1ccccc1)N1CCOCC1,> 1030
12,Brc1ccccc1Cn1c(-c2cscn2)nc2ccccc21,> 3000
13,Cc1cc(Cl)ccc1OCC(=O)N1CCOCC1,> 1000
14,Cc1ccc(SCC(=O)N2CC(C)OC(C)C2)cc1 (configuration not stated),> 4000
15,CSc1ccccc1NC(=O)Cn1c(-c2cscn2)nc2ccccc21,> 4000
16,O=C(Nc1cccc(Cl)c1Cl)c1ccccc1OCC(=O)N1CCOCC1,> 5000
17,Cc1cc(OCC(=O)N2CC(C)OC(C)C2)cc(C)c1Cl (configuration not stated),> 5000
18,CC(C)c1ccccc1OCC(=O)N1CCOCC1,> 2500
19,Cc1ccc(C(C)C)c(OCCNC(=O)c2ccccc2OCC(=O)N2CCOCC2)c1,> 2500
20,Cc1cc(N)cc(C)c1OCC(=O)N1CCOCC1,> 2400
21,Cc1cc(C)c(OCC(=O)N2CCOCC2)c(C)c1,> 1500
22,Nc1cccc(OCC(=O)N2CCOCC2)c1,> 5000

# Continued, values first:
row,Kd [µM],Compound
1,1280,CC(C)c1ccc(S(=O)(=O)CC(=O)N2CCOCC2C(=O)OCCCc2ccc[n+]([O-])c2)cc1 (configuration not stated)
2,755,Cc1ccc(-c2ccc(OCC(=O)N3CCOCC3)cc2)cc1
3,755,O=C(COc1ccc(S(=O)(=O)NC2CCCC2)cc1)N1CCOCC1
4,755,O=C(COc1cccc(Cl)c1)N1CCOCC1
5,755,CCCCNS(=O)(=O)c1ccc(OCC(=O)N2CCOCC2)cc1
6,726,CC1CN(C(=O)CSc2ccccc2)CC(C)O1 (configuration not stated)
7,576,O=C(COc1ccc(F)cc1)N1CCOCC1
8,576,Cc1cc(OCC(=O)N2CCOCC2)cc(C(C)C)c1Cl
9,576,Cc1cc(S(=O)(=O)N2CCCC2)ccc1OCC(=O)N1CCOCC1
10,576,CCOc1ccc(OCC(=O)N2CCOCC2)cc1
11,576,O=C(COc1ccc2c(c1)OCO2)N1CCOCC1
12,576,Cc1cc(S(=O)(=O)Nc2cccc(C(F)(F)F)c2)ccc1OCC(=O)N1CCOCC1
13,552,CC(=O)c1cccc(NS(=O)(=O)N2CCCCC2)c1
14,505,COC(=O)C1COCCN1C(=O)CS(=O)(=O)c1ccc(C(C)C)cc1 (configuration not stated)
15,453,O=C(O)c1cc(C(F)(F)F)ccc1SCC(=O)N1CCOCC1
16,450,O=C(COc1cc(Cl)c(Cl)cc1Cl)N1CCOCC1
17,426,CC(C)c1ccc(SCC(=O)N2CCOCC2C(=O)O)cc1 (configuration not stated)
18,357,COc1ccc(OCC(=O)N2CCOCC2)cc1
19,357,O=C(COc1ccccc1F)N1CCOCC1
20,319,O=S(=O)(Nc1ccc(F)cc1)N1CCCCC1
21,299,O=S(=O)(Nc1ccc(Br)cc1)N1CCCCC1
22,289,Cc1ccc(NS(=O)(=O)N2CCCCC2)cc1

row,Kd [µM],Compound
1,287,Cc1ccc(NS(=O)(=O)N2CCCCC2)c(C)c1
2,231,Cc1ccc(OCC(=O)N2CCOCC2)cc1C
3,231,Cc1cc(OCC(=O)N2CCOCC2)cc(C)c1Cl
4,204,COc1ccc(CCC(=O)N2CCOCC2)cc1
5,190,COC(=O)C1COCCN1C(=O)C(F)(F)Sc1ccc(C(C)C)cc1 (configuration not stated)
6,187,Cc1cc(OCC(=O)N2CCOCC2)ccc1C(C)C
7,167,O=[N+]([O-])c1ccc(NS(=O)(=O)N2CCCCC2)cc1
8,155,O=S(=O)(Nc1cc(Cl)cc(Cl)c1)N1CCCCC1
9,135,Cc1ccc(NS(=O)(=O)N2CCCCC2)cc1Cl
10,123,CCc1ccc(OCC(=O)N2CCOCC2)cc1
11,100,CC(C)c1ccc(OCC(=O)N2CCOCC2)cc1
12,98,Nc1nc(-c2nc3ccccc3[nH]2)cs1
13,60,c1ccc2[nH]c(-c3cscn3)nc2c1 [THIABENDAZOLE]
14,39,Cc1nnc(SCC2=NOCC2)n1-c1ccccc1
15,15.3,O=C(CSc1ccccc1)N1CCOCC1
16,15,O=C(CSc1ccc(Cl)cc1)N1CCOCC1
17,15,Cc1ccc(SCC(=O)N2CCOCC2)cc1
18,5.6,CC(C)c1ccc(SCC(=O)N2CCOCC2C(=O)OCCCc2cccnc2)cc1 (configuration not stated)
19,3,COC(=O)[C@@H]1CCCCN1C(=O)C(=O)c1cc(OC)c(OC)c(OC)c1
20,2.8,CC(C)c1ccc(SC(F)(F)C(=O)N2CCOCC2)cc1
21,2.3,CC(C)c1ccc(CCC(=O)N2CCOCC2)cc1

# Tested on: not listed separately
# Assay: Metabolic stability in human liver microsomes
# Assay type: ADME, Microsome
# How it was run: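 Pooled human liver microsomes with an NADPH-generating system (DETAPAC, NADP+, glucose-6-phosphate, G6P dehydrogenase) in 50 mM potassium phosphate pH 7.4. Started by adding compound from a 5 mM stock (FK506 stock 0.5 mM). Aliquots taken at 0, 10, 25, 40 and 60 min and extracted with dichloromethane/isopropanol 3:1. Half-life determined.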
row,Compound,half-life [min]
1,COC(=O)C1COCCN1C(=O)CSc1ccc(C(C)C)cc1 (configuration not stated),40
2,C=CC[C@@H]1/C=C(\C)C[C@H](C)C[C@H](OC)[C@H]2O[C@@](O)(C(=O)C(=O)N3CCCC[C@H]3C(=O)O[C@H](/C(C)=C/[C@@H]3CC[C@@H](O)[C@H](OC)C3)[C@H](C)[C@@H](O)CC1=O)[C@H](C)C[C@@H]2OC [TACROLIMUS ANHYDROUS],> 60
3,CC(C)c1ccc(SCC(=O)N2CCOCC2)cc1,40

# Now from value to compound:
row,half-life [min],Compound
1,> 60,CC(C)c1ccc(SCC(=O)N2CCOCC2C(=O)O)cc1 (configuration not stated)
2,40,COc1ccc(CCC(=O)N2CCOCC2)cc1
3,40,COC(=O)C1COCCN1C(=O)C(F)(F)Sc1ccc(C(C)C)cc1 (configuration not stated)
4,40,CC(C)c1ccc(SCC(=O)N2CCOCC2C(=O)OCCCc2cccnc2)cc1 (configuration not stated)
5,40,COC(=O)[C@@H]1CCCCN1C(=O)C(=O)c1cc(OC)c(OC)c(OC)c1

# Molecular target: not listed separately
# Assay: Inhibition of testosterone 6-hydroxylase
# Parameters: species or system Homo sapiens
# How it was run: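 Pooled human liver microsomes with an NADPH-generating system (DETAPAC, NADP+, glucose-6-phosphate, G6P dehydrogenase) in 50 mM potassium phosphate pH 7.4. Compound added, then testosterone substrate; 10 min shaking at 37 °C, stopped with cold ethyl acetate. Read-out is 6-hydroxytestosterone formation. IC50 estimated, or determined in detail for some compounds.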
row,IC50 [nM],Compound
1,2260,C=CC[C@@H]1/C=C(\C)C[C@H](C)C[C@H](OC)[C@H]2O[C@@](O)(C(=O)C(=O)N3CCCC[C@H]3C(=O)O[C@H](/C(C)=C/[C@@H]3CC[C@@H](O)[C@H](OC)C3)[C@H](C)[C@@H](O)CC1=O)[C@H](C)C[C@@H]2OC [TACROLIMUS ANHYDROUS]
2,810,CC(C)c1ccc(SCC(=O)N2CCOCC2C(=O)OCCCc2cccnc2)cc1 (configuration not stated)
